Data published in PMC6075728 (Bioconjugate chemistry, 2017).
“Also recorded” adds a separate entry of the source. Where a SMILES comes first, the peptide text is derived from it. Where no end group is shown, it is not given here. The star is where a group is joined. X1 = O=C(O)CN1CCN(CC(=O)O)CCN(CC(O)Cn2cc(CCCC(=O)*)nn2)CCN(CC(=O)O)CC1; PEG2 = NCCOCCOCCC(=O)O

How the values were obtained:
[1] = system: LNCaP prostate tumor xenografts (EDB-FN); assay: Contrast enhanced T1-weighted MRI, LNCaP tumor xenografts; format: in vivo, mouse (male athymic nude); conditions: for signal/contrast enhancement: T1-weighted MRI, up to 30 min post-injection; for contrast-to-noise ratio (CNR), range: first 30 min post-injection, i.v., 7T
[2] = system: other organs and normal tissues; assay: Contrast enhanced T1-weighted MRI, other organs and normal tissues; format: in vivo, mouse (male athymic nude); conditions: i.v.
[3] = system: PC3 prostate tumor xenografts (EDB-FN); assay: Contrast enhanced T1-weighted MRI, PC3 tumor xenografts; format: in vivo, mouse (male athymic nude); conditions: for tumor differentiation: CNR/enhancement in PC3 vs LNCaP tumors: PC3 compared with LNCaP tumors, during 30 min after injection; for signal/contrast enhancement: T1-weighted MRI, up to 30 min post-injection; for contrast-to-noise ratio (CNR), range: first 30 min post-injection, i.v. (ZD2-Gd(HP-DO3A) 0.1 mmol/kg), ZD2-Gd(HP-DO3A) vs ProHance P < 0.05 at all time points
[4] = r1 relaxivity in PC3 tumor lysates; format: physicochemical; conditions: T1 mapping phantom
PC3 and LNCaP tumors = conditions: after T1 mapping, about 30 min post-injection; n = 4
LNCaP tumors = assay: Quantitative T1 mapping, LNCaP tumors; format: in vivo, mouse (male athymic nude); conditions: 30 min after injection
[5] = T1 relaxivity at 7T in PBS; format: physicochemical; conditions: phantom, 3.12 - 50 μM
Outline: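 Multi-compartment phantom of the test compound in PBS at 50, 25, 12.5, 6.25 and 3.12 μM, imaged on a horizontal 7T scanner. T1 maps came from an accelerated multi-slice method combining a saturation-recovery Look-Locker sequence with spiral k-space sampling. r1 was taken from the slope of 1/T1 plotted against concentration.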

[6] = In vivo transmetallation and urinary excretion
[7] = In vitro chelate stability / transmetallation in PBS with Cu2+, Ca2+, Zn2+; format: physicochemical
[8] = Gd biodistribution / tissue retention; conditions: 1 week after injection, ICP-OES
EDB protein = EDB protein (Homo sapiens, UniProt P02751); assay: SPR binding to immobilized EDB protein; conditions: second (blue) trend line
PC3 tumors = assay: Quantitative T1 mapping, PC3 tumors; format: in vivo, mouse (male athymic nude); conditions: 30 min after injection
[9] = system: high-grade human prostate tumor; conditions: cited from earlier work
non-cancerous tissue = conditions: cited from earlier work
[10] = system: EDB-FN in PC3 tumor sections; assay: Confocal fluorescence of PC3 tumor sections; design: species or system mouse; conditions: confocal microscopy
low-grade tumor = conditions: cited from earlier work

EDB protein, sequence (P02751 1271-1359 limits assumed): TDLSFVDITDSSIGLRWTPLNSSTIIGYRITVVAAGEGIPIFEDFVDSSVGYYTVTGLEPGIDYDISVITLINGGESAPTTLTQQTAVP

CC(O)CN1CCN(CC(=O)[O-])CCN(CC(=O)[O-])CCN(CC(=O)[O-])CC1.[Gd+3] (centres unmarked) [ProHance, gadoteridol, reference compound]
signal/contrast enhancement ([1]; LNCaP tumors): modest contrast enhancement
contrast-to-noise ratio (CNR), range ([1]; LNCaP tumors, n=5): 7~10
contrast enhancement in other organs and normal tissues [2]: did not produce significant contrast enhancement
tumor differentiation: CNR/enhancement in PC3 vs LNCaP tumors [3]: not significantly different
signal/contrast enhancement ([3]; PC3 tumors): modest contrast enhancement
contrast-to-noise ratio (CNR), range ([3]; PC3 tumors, 7T, n=5): 7~11
r1 relaxivity [4]: 3.17 mM⁻¹ s⁻¹

CC(C)[C@H](NC(=O)[C@@H](NC(=O)CCOCCOCCNC(=O)CCCc1cn(CC(O)CN2CCN(CC(=O)O)CCN(CC(=O)O)CCN(CC(=O)O)CC2)nn1)[C@@H](C)O)C(=O)N[C@@H](CCCNC(=N)N)C(=O)N[C@H](C(=O)N[C@@H](CO)C(=O)N[C@@H](C)C(=O)N[C@@H](CC(=O)O)C(=O)O)[C@@H](C)O (some centres unmarked) [ZD2-Gd(HP-DO3A)] ({X1-PEG2}-TVRTSAD-OH; C-terminus assumed)
Gd3+ concentration in tumors (ICP-OES) (PC3 and LNCaP tumors): significantly higher concentration in the PC3 tumors than in the LNCaP tumors and that of ProHance in both the tumors
signal/contrast enhancement ([1]; LNCaP tumors): significantly lower signal enhancement; also recorded: not evident in slow growing LNCaP tumors; also recorded: low enhancement
CNR increase ([1]; LNCaP tumors, first 30 min after 0.1 mmol/kg i.v., n=5): 10~60%
contrast-to-noise ratio (CNR), range ([1]; LNCaP tumors, n=5): 6~9
CNR in LNCaP relative to PC3 tumors ([1]; LNCaP vs PC3, P < 0.01 for 10 and 20 min, P < 0.001 for 30 min post-injection): more than two times lower
tumor T1, post-contrast (LNCaP tumors): 2.54 ± 0.13 s
T1 relaxivity (r1) [5]: 3.7 mM⁻¹ s⁻¹
chelation stability in vivo ([6]; summary statement, Fig. 7): same high in vitro and in vivo chelation stability
renal clearance ([6]; urine, 24 hours post-injection): rapid clearance through renal filtration
injected dose excreted in urine ([6]; within 24 hours post-injection, 0.1 mmol-Gd/kg tail vein, ICP-OES): over 95%
relative Gd3+ content ([7]; 200-min incubation in PBS with and without Cu2+, Ca2+ or Zn2+): No decrease in Gd^3+ content was observed
transmetallation / chelate stability ([7]; 24 hours incubation with Cu2+, Ca2+ and Zn2+ in PBS, pH = 7.4): high chelate stability, comparable to its clinical analog ProHance, with no evident transmetallation
chelation stability in vitro ([7]; summary statement, Fig. 2): high chelate stability against transmetallation; also recorded: same high in vitro and in vivo chelation stability
contrast enhancement in other organs and normal tissues [2]: did not produce significant contrast enhancement
tissue retention / accumulation ([8]; 0.1 mmol-Gd/kg tail vein, ZD2-Gd(HP-DO3A) n = 4, ProHance n = 3): minimal tissue accumulation; also recorded: same low tissue retention as ProHance; also recorded: No significant difference was seen between the two groups; also recorded: minimal body accumulation
Gd3+ concentration in most organs, including brain, heart, skin [8]: below the detection limit of ICP-OES in most of the organs
tumor differentiation: CNR/enhancement in PC3 vs LNCaP tumors [3]: over two times higher
CNR increase at 10 min ([3]; PC3 tumors, 10 min post-injection, 0.1 mmol/kg i.v., n=5): over two-fold increase
contrast-to-noise ratio (CNR), peak ([3]; PC3 tumors, 30 min post-injection, 0.1 mmol/kg i.v., 7T, mean±SEM, n=5): 23.7±1.68
CNR increase at 30 min ([3]; PC3 tumors, 30 min post-injection, 0.1 mmol/kg i.v., n=5): over five-fold increase
signal/contrast enhancement ([3]; PC3 tumors): strong signal enhancement within first 10 minutes post-injection
contrast-to-noise ratio (CNR), range ([3]; PC3 tumors, 7T, n=5): 12~25
r1 relaxivity [4]: 4.12 mM⁻¹ s⁻¹
weak binding site in SPR Scatchard plot (EDB protein): weak binding site
tumor T1, post-contrast (PC3 tumors): 1.81 ± 0.07 s
change in relaxation rate (ΔR1) (PC3 tumors; n = 4): highest relaxation rate change in the PC3 tumors among all cases

Cys-Arg-Glu-Lys-Ala [CREKA-Gd(HP-DO3A), reference compound]
signal/contrast enhancement ([1]; LNCaP tumors): significant contrast enhancement in the periphery
tumor differentiation: CNR/enhancement in PC3 vs LNCaP tumors [3]: no significant difference
signal/contrast enhancement ([3]; PC3 tumors): significant contrast enhancement in the periphery

TVRTSAD [ZD2]
binding to high-grade human prostate tumor [9]: strong specific binding
binding in non-cancerous tissue (non-cancerous tissue): non-binding
reduction of PC3 tumor enhancement by competition ([3]; co-injection of excess free ZD2 peptide 0.5 mmol/kg with ZD2-Gd(HP-DO3A) 0.1 mmol/kg, PC3 tumors, n=3): significantly reduced signal enhancement and CNR; also recorded: blocked the binding of the targeted agent and reduced tumor enhancement in the PC3 tumors
colocalization with EDB-FN [10]: colocalize with the EDB-FN fibril network
binding to low-grade tumor (low-grade tumor): low binding
